# Source: ChEMBL document CHEMBL1154150, “Synthesis and anticonvulsant activity of some new bishydrazones derived from 3,4-dipropyloxythiophene” (Eur J Med Chem, 2009)
# Active and inactive are the calls of the source. The calls are words filed in the database; no cut-off is given here.
# Experiments:
# Mus musculus [1] = test: Anticonvulsant activity in CF1 mouse assessed as protection against subcutaneous metrazole-induced seizures at 100 mg/kg, ip after 4 hrs; assay type: functional, organism-based; set-up: dose 100 mg/kg
# Mus musculus [2] = test: Anticonvulsant activity in CF1 mouse assessed as protection against subcutaneous metrazole-induced seizures at 30 mg/kg, ip after 4 hrs; assay type: functional, organism-based; set-up: dose 30 mg/kg
# Mus musculus [3] = test: Neurotoxicity in CF1 mouse at 100 mg/kg, ip after 4 hrs by rotarod test; assay type: toxicity, organism-based; set-up: dose 100 mg/kg, route intraperitoneal; conditions: in vivo
# Summary of the method: (§1)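 Rotorod neurotoxicity in male CF-1 mice (18–25 g) after i.p. compound in 0.5% methyl cellulose/water or PEG 200 at 30, 100 or 300 mg/kg; reported as number showing toxicity/number tested.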
# Mus musculus [4] = test: Anticonvulsant activity in CF1 mouse assessed as protection against subcutaneous metrazole-induced seizures at 300 mg/kg, ip after 4 hrs; assay type: functional, organism-based; set-up: dose 300 mg/kg
# Mus musculus [5] = test: Neurotoxicity in CF1 mouse at 100 mg/kg, ip after 0.5 hrs by rotarod test; assay type: toxicity, organism-based; set-up: dose 100 mg/kg, route intraperitoneal; conditions: in vivo; summary of the method: as §1
# Mus musculus [6] = test: Anticonvulsant activity in CF1 mouse assessed as protection against maximal electroshock-induced seizures at 300 mg/kg, ip after 0.5 hrs; assay type: functional, organism-based; set-up: dose 300 mg/kg
# Summary of the method: (§2)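 Male CF-1 albino mice (18–25 g), dosed i.p. at 30, 100 or 300 mg/kg in 0.5% methyl cellulose/water or PEG 200 (0.01 ml/g); tested at intervals after dosing; protection = abolition of hind limb tonic extensor component of MES seizure; scored as protected/tested.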
# Mus musculus [7] = test: Anticonvulsant activity in CF1 mouse assessed as protection against subcutaneous metrazole-induced seizures at 300 mg/kg, ip after 0.5 hrs; assay type: functional, organism-based; set-up: dose 300 mg/kg
# Mus musculus [8] = test: Anticonvulsant activity in CF1 mouse assessed as protection against subcutaneous metrazole-induced seizures at 30 mg/kg, ip after 0.5 hrs; assay type: functional, organism-based; set-up: dose 30 mg/kg
# Mus musculus [9] = test: Anticonvulsant activity in CF1 mouse assessed as protection against maximal electroshock-induced seizures at 30 mg/kg, ip after 0.5 hrs; assay type: functional, organism-based; set-up: dose 30 mg/kg; summary of the method: as §2
# Mus musculus [10] = test: Neurotoxicity in CF1 mouse at 30 mg/kg, ip after 4 hrs by rotarod test; assay type: toxicity, organism-based; set-up: dose 30 mg/kg, route intraperitoneal; conditions: in vivo; summary of the method: as §1
# Mus musculus [11] = test: Neurotoxicity in CF1 mouse at 30 mg/kg, ip after 0.5 hrs by rotarod test; assay type: toxicity, organism-based; set-up: dose 30 mg/kg, route intraperitoneal; conditions: in vivo; summary of the method: as §1
# Mus musculus [12] = test: Anticonvulsant activity in CF1 mouse assessed as protection against maximal electroshock-induced seizures at 100 mg/kg, ip after 0.5 hrs; assay type: functional, organism-based; set-up: dose 100 mg/kg; summary of the method: as §2
# Mus musculus [13] = test: Neurotoxicity in CF1 mouse at 300 mg/kg, ip after 4 hrs by rotarod test; assay type: toxicity, organism-based; set-up: dose 300 mg/kg, route intraperitoneal; conditions: in vivo; summary of the method: as §1
# Mus musculus [14] = test: Anticonvulsant activity in CF1 mouse assessed as protection against maximal electroshock-induced seizures at 30 mg/kg, ip after 4 hrs; assay type: functional, organism-based; set-up: dose 30 mg/kg; summary of the method: as §2
# Mus musculus [15] = test: Anticonvulsant activity in CF1 mouse assessed as protection against maximal electroshock-induced seizures at 300 mg/kg, ip after 4 hrs; assay type: functional, organism-based; set-up: dose 300 mg/kg; summary of the method: as §2
# Mus musculus [16] = test: Neurotoxicity in CF1 mouse at 300 mg/kg, ip after 0.5 hrs by rotarod test; assay type: toxicity, organism-based; set-up: dose 300 mg/kg, route intraperitoneal; conditions: in vivo; summary of the method: as §1
# Mus musculus [17] = test: Anticonvulsant activity in CF1 mouse assessed as protection against subcutaneous metrazole-induced seizures at 100 mg/kg, ip after 0.5 hrs; assay type: functional, organism-based; set-up: dose 100 mg/kg
# Mus musculus [18] = test: Anticonvulsant activity in CF1 mouse assessed as protection against maximal electroshock-induced seizures at 100 mg/kg, ip after 4 hrs; assay type: functional, organism-based; set-up: dose 100 mg/kg; summary of the method: as §2
SMILES,Activity (Mus musculus [1]),Activity (Mus musculus [2]),Activity (Mus musculus [3]),Activity (Mus musculus [4]),Activity (Mus musculus [5]),Activity (Mus musculus [6]),Activity (Mus musculus [7]),Activity (Mus musculus [8]),Activity (Mus musculus [9]),Activity (Mus musculus [10]),Activity (Mus musculus [11]),Activity (Mus musculus [12]),Activity (Mus musculus [13]),Activity (Mus musculus [14]),Activity (Mus musculus [15]),Activity (Mus musculus [16]),Activity (Mus musculus [17]),Activity (Mus musculus [18])
CCCOc1c(C(=O)N/N=C(\C)c2c[nH]c3ccccc23)sc(C(=O)N/N=C(\C)c2c[nH]c3ccccc23)c1OCCC,inactive,inactive,Non-toxic,inactive,Non-toxic,inactive,inactive,inactive,inactive,Non-toxic,Non-toxic,inactive,Non-toxic,inactive,inactive,Non-toxic,inactive,inactive
CCCC/C=N/NC(=O)c1sc(C(=O)N/N=C/CCCC)c(OCCC)c1OCCC,inactive,inactive,Non-toxic,inactive,Toxic,inactive,inactive,inactive,inactive,Non-toxic,Non-toxic,inactive,Non-toxic,inactive,inactive,Toxic,,inactive
CCCOc1c(C(=O)N/N=C(\C)c2ccc[nH]2)sc(C(=O)N/N=C(\C)c2ccc[nH]2)c1OCCC,inactive,inactive,Non-toxic,inactive,Non-toxic,inactive,inactive,inactive,inactive,Non-toxic,Non-toxic,inactive,Non-toxic,inactive,inactive,Non-toxic,inactive,inactive
CCCOc1c(C(=O)N/N=C(\C)c2ccccn2)sc(C(=O)N/N=C(\C)c2ccccn2)c1OCCC,inactive,inactive,Non-toxic,inactive,Non-toxic,inactive,inactive,inactive,inactive,Non-toxic,Non-toxic,inactive,Non-toxic,inactive,inactive,Non-toxic,inactive,inactive
CCCOc1c(C(=O)N/N=C(/c2ccccc2)c2ccncc2)sc(C(=O)N/N=C(\c2ccccc2)c2ccncc2)c1OCCC,inactive,,Non-toxic,inactive,Non-toxic,inactive,inactive,inactive,inactive,Non-toxic,Non-toxic,,Non-toxic,inactive,inactive,Non-toxic,inactive,inactive
CCCOc1c(C(=O)N/N=C(\C)c2nccs2)sc(C(=O)N/N=C(\C)c2nccs2)c1OCCC,inactive,inactive,Non-toxic,inactive,Non-toxic,inactive,inactive,inactive,inactive,Non-toxic,Non-toxic,,Non-toxic,inactive,inactive,Non-toxic,inactive,inactive
CCCOc1c(C(=O)N/N=C(\C)c2cc3ccccc3oc2=O)sc(C(=O)N/N=C(\C)c2cc3ccccc3oc2=O)c1OCCC,inactive,inactive,Non-toxic,inactive,Toxic,inactive,inactive,inactive,inactive,Non-toxic,Non-toxic,inactive,Toxic,inactive,,Toxic,inactive,inactive
CCCOc1c(C(=O)N/N=C\c2ccc([N+](=O)[O-])o2)sc(C(=O)N/N=C/c2ccc([N+](=O)[O-])o2)c1OCCC,inactive,inactive,Toxic,inactive,Toxic,inactive,inactive,inactive,inactive,Non-toxic,,inactive,Toxic,inactive,inactive,Toxic,,inactive
CCCOc1c(C(=O)N/N=C\c2cccs2)sc(C(=O)N/N=C/c2cccs2)c1OCCC,inactive,inactive,Non-toxic,inactive,Toxic,inactive,inactive,inactive,inactive,Non-toxic,Non-toxic,inactive,Toxic,inactive,inactive,Toxic,,inactive
CCCOc1c(C(=O)N/N=C(\C)c2ccccc2)sc(C(=O)N/N=C(\C)c2ccccc2)c1OCCC,inactive,inactive,Non-toxic,inactive,Non-toxic,inactive,inactive,inactive,inactive,Non-toxic,Non-toxic,inactive,Non-toxic,inactive,,Non-toxic,inactive,inactive
CCCOc1c(C(=O)NN=C2CCCC2)sc(C(=O)NN=C2CCCC2)c1OCCC,inactive,inactive,Non-toxic,inactive,Non-toxic,inactive,inactive,inactive,inactive,Non-toxic,Non-toxic,inactive,Non-toxic,inactive,,Non-toxic,inactive,inactive
